S1P4 agonist: S1P4 receptor agonists, primary screen, cell-based. S1P4-expressing cell line, agonist reporter assay. activation, % at 4.98 µM. 0.35% of 220,000 active. AID 1509, 2009; in the data active means activation above about 11%;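 further: 0% = DMSO vehicle and 100% = reference agonist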
Rad51 HR inh: human RAD51 strand exchange inhibitors, primary screen, biochemical, fluorescence; DNA repair protein RAD51 homolog 1 (Homo sapiens), Q06609; 0.085% of 200,000 active; inhibition, % at 10 µM; AID 1385, 2008; hRad51 DNA strand exchange, fluorescence dequenching;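 active means inhibition above 40% at the single screening dose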;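 further: 0% = DMSO control wells and 100% = blanks with heterologous ssDNA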
Target sequence (Q06609 whole entry, looked up): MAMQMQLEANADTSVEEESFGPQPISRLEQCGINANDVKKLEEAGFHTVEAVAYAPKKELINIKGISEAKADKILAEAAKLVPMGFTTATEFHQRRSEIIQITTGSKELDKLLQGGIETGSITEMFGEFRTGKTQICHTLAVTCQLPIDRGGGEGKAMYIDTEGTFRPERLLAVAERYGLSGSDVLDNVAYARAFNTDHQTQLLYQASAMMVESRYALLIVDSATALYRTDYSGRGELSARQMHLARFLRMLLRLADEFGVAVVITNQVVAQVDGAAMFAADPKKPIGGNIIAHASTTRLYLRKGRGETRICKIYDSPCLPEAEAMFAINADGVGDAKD
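material = hRad51 filaments on single-stranded DNA | reagent = Donor/quencher-labelled 47-bp dsDNA substrate | compound = 10 µM final, single point | schedule = strand-exchange reaction 15 min at room temperature | measured by = fluorescein emission 520 nm, excitation 485 nm | read-out basis = % inhibition versus plate control and blank means | benchmarks = plate controls and plate blanks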
HMGR II inh: inhibitors of E. faecalis class II HMGR, primary screen, biochemical, Enterococcus faecalis; HMG-CoA reductase (Enterococcus faecalis, mvaE); purified E. faecalis HMGR, NADPH absorbance 340 nm kinetic; inhibition, % at 10 µM; 0.41% of 190,000 active; AID 1066, 2008;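 active means inhibition above a set limit, the median over all tested compounds plus 3 SD, cut at about 9.5% in these data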;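 further: enzyme runs in reverse so mevalonate oxidation gives rising NADPH absorbance; 0% = complete reaction with DMSO and 100% = background rate lacking mevalonate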
S1P4 antag: S1P4 receptor antagonists, primary screen, cell-based. inhibition, % at 4.98 µM. S1P4-expressing cells, antagonist mode, reporter read-out. Sphingosine 1-phosphate receptor 4 (Homo sapiens), O95977. 0.26% of 220,000 active; in the data active means inhibition above about 29%;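 further: 0% = wells stimulated with agonist and 100% = vehicle wells without agonist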
S1P3 antag: S1P3 receptor antagonists, primary screen, cell-based. Sphingosine 1-phosphate receptor 3 (Homo sapiens), Q99500. CHO S1P3 NFAT-BLA reporter, FRET fluorescence, antagonist mode. inhibition, % at 4.98 µM. 0.27% of 170,000 active. AID 485, 2006;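 active means inhibition above the plate cutoff, the mean inhibition of test wells on that plate plus 3 SD, cut at about 28% in these data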;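 further: cells challenged with S1P at its EC80 of 0.8 µM; blue over green emission ratio from cleaved BLA substrate after 4 h stimulation; 0% = S1P-stimulated wells and 100% = unstimulated DMSO-only wells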
Calb biofilm kill: clotrimazole potentiators killing C. albicans biofilm, primary screen, 4-compound mixtures | C. albicans biofilm persisters + clotrimazole, fluorescence viability; primary screen in compound mixtures of four per well | inhibition, % at 7.6 µM | 0.02% of 120,000 active;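 active means inhibition above 30.3% in the primary screen of four-compound pools, then above 30% when the compound was retested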;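 further: compounds exposed to preformed 24 h biofilms for 48 h; 0% = untreated biofilm control and 100% = clotrimazole plus chlorhexidine kill blank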
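Incubation: 24 h biofilm formation, then 48 h compound exposure, 37 °C | Material: C. albicans biofilms | Buffer or medium: RPMI/MOPS medium, pH 7.0 | Measured by: 2-h Alamar Blue fluorescence, 535/590 nm excitation/emission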
Starred values were filed as active, the others as inactive; x = not tested or not shown. In the library only some 1.2% were active in any assay of this set; here they are far more common.

SMILES | S1P4 agonist | Rad51 HR inh | HMGR II inh | S1P4 antag | S1P3 antag | Calb biofilm kill
O=C(CCn1c(=O)oc2ccccc21)NCc1cccs1 | -2.1 | -3.6 | 12.8* | -12.3 | -9.0 | 6.8
Cc1ccc(N2CCCn3c2cc(C)c(C#N)c3=O)cc1C | 0.4 | 0.1 | 9.8* | -4.4 | x | 9.9
CCCCC(=O)Nc1ccc(Cl)cn1 | -0.8 | -4.8 | -3.8 | -15.7 | 11.2 | x
Cc1ccccc1C1=NC(C(F)(F)F)(C(F)(F)F)c2c(n(C)c(=O)n(C)c2=O)N1 | -0.2 | 3.5 | -0.1 | -18.8 | -1.4 | 14.3
CC(=O)Nn1c(-c2ccccc2)cc2ccccc21 | 0.1 | 85.3* | -5.1 | -13.9 | 8.5 | x
O=C(CCn1c(=O)sc2ccccc21)NCc1cccs1 | -0.2 | -11.5 | 1.1 | -13.1 | x | 8.9
O=C(NCCCN1CCOCC1)c1ccc2c(c1)N(Cc1ccccc1)CCS2 | -0.5 | x | x | -10.4 | 3.7 | 20.0
Cc1cccc(C(=O)NC2CCN(C(=O)Nc3ccccc3C)CC2)c1 | -0.8 | -3.3 | 14.1* | 4.8 | -27.9 | 17.5
O=C(O)Cn1cnc2c(oc3ccccc32)c1=O | -0.5 | -1.7 | x | -1.6 | -4.4 | 16.9
CC1Cc2nc(SCC(=O)NCc3ccco3)n(-c3ccccc3)c(=O)c2S1 (stereo not drawn) | -1.1 | -6.0 | -9.1 | 7.4 | -15.2 | x
CCOC(=O)Nc1ccc(NC(=O)c2ccccc2F)cc1 | -0.1 | 6.6 | -2.2 | -2.7 | -14.1 | 6.4
CCc1nnc(NC(=O)CCC(=O)N2CCN(CCc3ccccc3)CC2)s1 | x | -10.4 | -1.5 | x | 5.6 | -8.8
O=C(Nc1ccncc1)c1ccc(C(=O)Nc2ccncc2)cc1 | 1.5 | -3.7 | 18.2* | -14.9 | -12.8 | 16.2
Cc1ccn2c(CN(C)CCn3nc(C)cc3C)c(C(=O)N3CCCCCC3)nc2c1 | 0.4 | x | -2.9 | -10.7 | -0.2 | 8.0
O=C(/C=C/c1cccc([N+](=O)[O-])c1)N1CCN(c2ccccc2F)CC1 | 1.2 | 8.0 | 0.2 | -5.2 | -21.6 | 18.8
S=C(Nc1ccc(Cl)cc1)c1sc(N2CCCCC2)nc1N1CCOCC1 | 0.7 | 17.2 | -3.7 | -8.3 | 4.6 | 8.6
COc1ccccc1NC(=S)N1CCCc2ccccc21 | 1.9 | -0.3 | 16.1* | -19.7 | -9.8 | 12.5
O=C(Nc1ccc(-c2nc3ccccc3o2)cc1)c1ccc2c(c1)OCO2 | -2.8 | 87.2* | 0.4 | 8.2 | 17.3 | x
CC(OC(=O)c1ccc2c(=O)n3c(nc2c1)CCC3)C(N)=O (stereo not drawn) | -4.0 | -2.2 | -6.2 | -5.2 | 2.5 | 14.5
Cc1cccnc1NC(=O)Cn1nc([N+](=O)[O-])cc1C | 1.6 | 11.4 | 13.8* | -1.1 | -0.3 | 23.3
CC(C)(C)C(=O)N1CCN(c2ncccc2C(F)(F)F)CC1 | 0.8 | 16.3 | x | 0.9 | 0.7 | 23.5
Cc1ccc(C2/C(=C(\O)c3ccc4c(c3)OCCO4)C(=O)C(=O)N2CCCN(C)C)o1 (stereo not drawn) | -1.0 | 94.0* | 3.7 | -15.3 | x | x
Cc1cccc(OCC(=O)Nc2ccc(N3CCN(S(C)(=O)=O)CC3)cc2)c1C | -2.4 | -1.4 | 3.2 | -4.1 | -24.8 | x
CCCCNC(=O)c1onc(CSc2cccc(C)c2)c1C(=O)O | 0.0 | -0.6 | -1.3 | 7.5 | x | x
C[C@@H](C(=O)Nc1ccc2ccccc2c1)[C@H]1C[C@]1(C)[C@H](NC(=O)OCc1ccccc1)c1ccccc1 | 2.1 | -9.5 | -10.4 | 14.3 | 32.1* | -2.6
CC(C)c1ccccc1NC(=S)N1CCN(Cc2ccc3c(c2)OCO3)CC1 | -0.1 | 48.1* | -6.3 | 13.7 | 9.3 | 9.8
O=[N+]([O-])c1ccccc1OCCOCCOc1cccc2cccnc12 | -2.1 | 7.9 | 11.7* | -14.8 | 16.2 | 10.6

Screening data from PubChem.
